Measured values published in ChEMBL document CHEMBL1148755, “Structural analogues of smoothened intracellular loops as potent inhibitors of Hedgehog pathway and cancer cell growth” (J Med Chem, 2007).
pIC50: −log10 of the molar value. Activity calls are given as the source filed them. The rule behind the calls is not given here. Square brackets hold non-standard residues; d marks the D form. Peptide text beside a SMILES is read from it. * marks the point of attachment. Bpa = N[C@@H](Cc1ccc(C(=O)c2ccccc2)cc1)C(=O)O; Palmitoyl = CCCCCCCCCCCCCCCC(=O)*

What was measured:
[1] = system: SK-MEL-2; experiment: Growth inhibition of SK-Mel2 melanoma cells after 48 hrs by MTT assay; type: functional, cell-based, Homo sapiens
Outline: (§1)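 Cells seeded at 200-400 per well in DMEM with 10% FBS and left to attach for 24 h. The next day, inhibitor in medium at 2× was added in an equal volume, and cells were incubated 48 h in a CO2 incubator. Reference plates were read at time of addition for T0 density. MTT staining was read as absorbance at 544 nm and compared with untreated control cells.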

[2] = system: MCF7; experiment: Growth inhibition of breast cancer MCF7 cells after 48 hrs by MTT assay; type: functional, cell-based; conditions: Homo sapiens; outline: as §1

| pIC50 ([1]; Homo sapiens, SK-MEL-2, 48 h) | Compound | further results |
| --- | --- | --- |
| 5.85 | CCCCCCCCCCCCCCCC(=O)N[C@@H](CC(C)C)C(=O)N[C@H](C(=O)N[C@@H](Cc1ccc(O)cc1)C(=O)N[C@@H](C)C(=O)N[C@@H](Cc1c[nH]c2ccccc12)C(=O)N[C@@H](Cc1cnc[nH]1)C(=O)N[C@H](C(=O)N[C@@H](CO)C(=O)N[C@@H](Cc1ccccc1)C(=O)N[C@@H](CCCCN)C(=O)N[C@@H](C)C(=O)N[C@@H](CC(C)C)C(=O)NCC(=O)N[C@H](C(=O)N[C@H](C(=O)N[C@@H](Cc1ccc(O)cc1)C(=O)N[C@@H](CCC(N)=O)C(=O)N1CCC[C@H]1C(=O)N[C@@H](CC(C)C)C(=O)N[C@@H](CO)C(=O)NCC(=O)O)[C@@H](C)O)[C@@H](C)O)[C@@H](C)O)[C@@H](C)O (Palmitoyl-LTYAWHTSFKALGTTYQPLSG-OH) | – |
| 6.35 | CCCCCCCCCCCCCCCC(=O)N[C@@H](CC(C)C)C(=O)N[C@H](C(=O)N[C@@H](Cc1ccc(O)cc1)C(=O)N[C@@H](C)C(=O)N[C@@H](Cc1c[nH]c2ccccc12)C(=O)N[C@@H](Cc1cnc[nH]1)C(=O)N[C@H](C(=O)N[C@@H](CO)C(=O)N[C@@H](Cc1ccccc1)C(=O)N[C@@H](CCCCN)C(=O)N[C@@H](C)C(=O)N[C@@H](CC(C)C)C(=O)NCC(=O)N[C@H](C(=O)N[C@H](C(=O)N[C@@H](Cc1ccc(O)cc1)C(=O)N[C@@H](CCC(N)=O)C(=O)N1CCC[C@H]1C(=O)N[C@@H](CC(C)C)C(=O)N[C@@H](CO)C(=O)NCC(=O)N[C@@H](CCCCN)C(=O)N[C@H](C(=O)N[C@@H](CO)C(=O)N[C@@H](Cc1ccc(O)cc1)C(=O)O)[C@@H](C)O)[C@@H](C)O)[C@@H](C)O)[C@@H](C)O)[C@@H](C)O (Palmitoyl-LTYAWHTSFKALGTTYQPLSGKTSY-OH) | – |
| 7.30 | CCCCCCCCCCCCCCCC(=O)NCCCC[C@H](NC(=O)[C@H](Cc1ccc(O)cc1)NC(=O)[C@H](CO)NC(=O)[C@@H](NC(=O)[C@H](CCCCN)NC(=O)CNC(=O)[C@H](CO)NC(=O)[C@H](CC(C)C)NC(=O)[C@@H]1CCCN1C(=O)[C@H](CCC(N)=O)NC(=O)[C@H](Cc1ccc(O)cc1)NC(=O)[C@@H](NC(=O)[C@@H](NC(=O)CNC(=O)[C@H](CC(C)C)NC(=O)[C@H](C)NC(=O)[C@H](CCCCN)NC(=O)[C@H](Cc1ccccc1)NC(=O)[C@H](CO)NC(=O)[C@@H](NC(=O)[C@H](Cc1cnc[nH]1)NC(=O)[C@H](Cc1c[nH]c2ccccc12)NC(=O)[C@H](C)NC(=O)[C@H](Cc1ccc(O)cc1)NC(=O)[C@@H](NC(=O)[C@H](CC(C)C)NC(=O)CCCCCCCCCCCCCCC)[C@@H](C)O)[C@@H](C)O)[C@@H](C)O)[C@@H](C)O)[C@@H](C)O)C(=O)O (Palmitoyl-LTYAWHTSFKALGTTYQPLSGKTSYK(Palmitoyl)-OH) | – |
| 6.02 | CCCCCCCCCCCCCCCC(=O)N[C@@H](CCCNC(=N)N)C(=O)NCC(=O)N[C@H](C(=O)N[C@@H](CCSC)C(=O)N[C@H](C(=O)N[C@@H](CC(C)C)C(=O)N[C@@H](Cc1ccccc1)C(=O)N[C@@H](CO)C(=O)N[C@H](C(=O)N[C@@H](CCCCN)C(=O)N[C@@H](CO)C(=O)N[C@@H](CC(N)=O)C(=O)N[C@@H](Cc1c[nH]cn1)C(=O)O)[C@@H](C)CC)[C@@H](C)O)C(C)C (Palmitoyl-RGVMTLFSIKSNH-OH) | – |
| 6.30 | CCCCCCCCCCCCCCCC(=O)N[C@@H](CCCNC(=N)N)C(=O)NCC(=O)N[C@H](C(=O)N[C@@H](CCSC)C(=O)N[C@H](C(=O)N[C@@H](CC(C)C)C(=O)N[C@@H](Cc1ccccc1)C(=O)N[C@@H](CO)C(=O)N[C@H](C(=O)N[C@@H](CCCCN)C(=O)N[C@@H](CO)C(=O)N[C@@H](CC(N)=O)C(=O)N[C@@H](Cc1c[nH]cn1)C(=O)N1CCC[C@H]1C(=O)NCC(=O)N[C@@H](CC(C)C)C(=O)N[C@@H](CC(C)C)C(=O)N[C@@H](CO)C(=O)O)[C@@H](C)CC)[C@@H](C)O)C(C)C (Palmitoyl-RGVMTLFSIKSNHPGLLS-OH) | – |
| 6.30 | CCCCCCCCCCCCCCCC(=O)N[C@@H](CCCNC(=N)N)C(=O)NCC(=O)N[C@H](C(=O)N[C@@H](CCSC)C(=O)N[C@H](C(=O)N[C@@H](CC(C)C)C(=O)N[C@@H](Cc1ccccc1)C(=O)N[C@@H](CO)C(=O)N[C@H](C(=O)N[C@@H](CCCCN)C(=O)N[C@@H](CO)C(=O)N[C@@H](CC(N)=O)C(=O)N[C@@H](Cc1c[nH]cn1)C(=O)N1CCC[C@H]1C(=O)NCC(=O)N[C@@H](CC(C)C)C(=O)N[C@@H](CC(C)C)C(=O)N[C@@H](CO)C(=O)N[C@@H](CCC(=O)O)C(=O)N[C@@H](CCCCN)C(=O)N[C@@H](C)C(=O)O)[C@@H](C)CC)[C@@H](C)O)C(C)C (Palmitoyl-RGVMTLFSIKSNHPGLLSEKA-OH) | – |
| – | CCCCCCCCCCCCCCCC(=O)N[C@H](C(=O)N[C@@H](Cc1ccccc1)C(=O)N[C@H](C(=O)N[C@@H](C)C(=O)N[C@@H](CC(=O)O)C(=O)N[C@@H](Cc1c[nH]c2ccccc12)C(=O)N[C@@H](CCCNC(=N)N)C(=O)N[C@@H](CC(N)=O)C(=O)N[C@@H](CO)C(=O)N[C@@H](CC(N)=O)C(=O)N[C@@H](CCCNC(=N)N)C(=O)N[C@@H](Cc1ccc(O)cc1)C(=O)O)C(C)C)[C@@H](C)O (Palmitoyl-TFVADWRNSNRY-OH) | Activity [2]: Active |
| 6.15 | CCCCCCCCCCCCCCCC(=O)N[C@H](C(=O)N[C@@H](Cc1ccc(O)cc1)C(=O)N[C@@H](C)C(=O)N[C@@H](Cc1c[nH]c2ccccc12)C(=O)N[C@@H](Cc1cnc[nH]1)C(=O)N[C@H](C(=O)N[C@@H](CO)C(=O)N[C@@H](Cc1ccccc1)C(=O)N[C@@H](CCCCN)C(=O)N[C@@H](C)C(=O)N[C@@H](CC(C)C)C(=O)O)[C@@H](C)O)[C@@H](C)O (Palmitoyl-TYAWHTSFKAL-OH) | – |
| – | CCCCCCCCCCCCCCCC(=O)NCCCC[C@H](NC(=O)[C@H](CCCNC(=N)N)NC(=O)[C@H](CC(C)C)NC(=O)[C@H](CCSC)NC(=O)[C@@H](NC(=O)[C@H](CCC(=O)O)NC(=O)[C@H](CC(N)=O)NC(=O)[C@@H](NC(=O)[C@H](CCCCN)NC(=O)[C@H](CO)NC(=O)[C@H](C)NC(=O)[C@H](C)NC(=O)[C@H](CCCCN)NC(=O)[C@H](CCC(=O)O)NC(=O)[C@H](CO)NC(=O)[C@H](CC(C)C)NC(=O)[C@H](CC(C)C)NC(C)=O)[C@@H](C)CC)[C@@H](C)O)C(=O)O (stereo in doubt; form 1) | pIC50 ([1]; sk-mel-2): 6.10 |
| 5.88 | CCCCCCCCCCCCCCCC(=O)NCCCC[C@H](NC(=O)[C@H](CCCNC(=N)N)NC(=O)[C@H](CC(C)C)NC(=O)[C@H](CCSC)NC(=O)[C@@H](NC(=O)[C@H](CCC(=O)O)NC(=O)[C@H](CC(N)=O)NC(=O)[C@@H](NC(=O)[C@H](CCCCN)NC(=O)[C@H](CO)NC(=O)[C@H](C)NC(=O)[C@H](C)NC(=O)[C@H](CCCCN)NC(=O)[C@H](CCC(=O)O)NC(=O)[C@H](CO)NC(=O)[C@H](CC(C)C)NC(=O)[C@H](CC(C)C)NC(C)=O)[C@@H](C)CC)[C@@H](C)O)C(=O)O (stereo in doubt; form 2) | – |
| < 5.00 | Ac-LTYAWHTSFKAL-OH | – |
| 5.55 | Ac-TYAWHTSFKA-OH | – |
| < 5.30 | H-VWFVVLTYAWHTSFKAL-OH | – |
| < 5.30 | H-WFVVLTYAWHTSFKAL-OH | – |

| Compound | pIC50 ([1]; Homo sapiens, SK-MEL-2, 48 h) | further results |
| --- | --- | --- |
| CCCCCCCCCCCCCCCC(=O)N[C@@H](CC(C)C)C(=O)N[C@H](C(=O)N[C@@H](Cc1ccc(O)cc1)C(=O)N[C@@H](C)C(=O)N[C@@H](Cc1ccc(C(=O)c2ccccc2)cc1)C(=O)N[C@@H](Cc1cnc[nH]1)C(=O)N[C@H](C(=O)N[C@@H](CO)C(=O)N[C@@H](Cc1ccccc1)C(=O)N[C@@H](CCCCN)C(=O)N[C@@H](C)C(=O)N[C@@H](CC(C)C)C(=O)O)[C@@H](C)O)[C@@H](C)O (Palmitoyl-LTYA[Bpa]HTSFKAL-OH) | 7.00 | – |
